# Reference: ChEMBL document CHEMBL4513216, “Probing the Open Global Health Chemical Diversity Library for Multistage-Active Starting Points for Next-Generation Antimalarials” (ACS Infect Dis, 2020)
# Assay: Toxicity liver stage against HepG2, at 10uM
# Format: cell-based
# Design: test concentration 10 uM, cell line HepG2-A16-CD81EGFP
# Details: human, HepG2-A16-CD81EGFP cells; read-out: INHIBITION
# Method in brief: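 Uninfected HepG2-A16-CD81EGFP cells, 3 × 10^3 per well, 1536-well, plated on prespotted compound at 10 μM final, parasite-free screening media added to match infected plates; puromycin 10 μM positive, DMSO 0.5% negative; run in parallel with 48 h PbLuc assay at 37 °C, 5% CO2; viability by CellTiter-Glo luminescence, normalized to controls.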
row,Compound,cytotoxicity at 10 µM
1,NC(=O)C1CCN(C(=O)CCSCc2ccccc2)CC1,4.22%
2,COc1ccc(C(=O)NCCN2CCC(c3cccs3)CC2)cc1OC,-0.493%
3,COc1ncnc2c1CCN(C(=O)NCc1cccc(F)c1)CC2,-7.27%
4,O=C(C1CCCO1)N1CC[C@@H]2CN(Cc3ccccc3)S(=O)(=O)[C@@H]2CC1 (stereo partly specified),12.9%
5,O=C(N[C@@H]1CN(c2ncc(F)cn2)[C@@H]2COC[C@@H]21)c1cscn1,-139%
6,CN1CCC2(CC1)CN(C)C(=O)C[C@@H]2C(F)(F)F,-144%
7,COCCc1noc(-c2ccc(=O)[nH]c2)n1,-3.61%
8,COc1ccc(Cl)cc1-c1nc(N)nc(N)n1,1.57%
9,Cc1ccccc1OC1CCN(CC(=O)Nc2cn(C)nc2C)CC1,-0.0825%
10,Cc1n[nH]c(C)c1CC(=O)N1CC[C@@](C)(O)[C@H](Oc2ccccc2)C1,2.85%
11,CCCN1CCCCCC1Cc1c(C(=O)NC)sc2ccccc12 (stereo unspecified),8.53%
12,Cc1c(C(=O)NC2CCCOC2)nnn1-c1ccccc1 (stereo unspecified),-24.5%
13,Cc1cc(C2CCN(S(=O)(=O)c3cn(C)cn3)CC2)ccn1,-32.6%
14,Cc1nc(C2CCCN2C(=O)CC2CCCC2)ncc1C(N)=O (stereo unspecified),-21.7%
15,O=C(NC1CCCc2nc(N3CCOCC3)ncc21)C1CCCCC1 (stereo unspecified),-19.9%
16,Cc1ccc(-c2cc(N)c(=O)n(CC(=O)NCC3CC3)n2)s1,10.3%
17,NCc1cnn(-c2ccccc2C(=O)NCc2ccncc2)c1,-1.78%
18,CCc1ccc(C(NCC(N)=O)C(C)(C)C)o1 (stereo unspecified),-7.21%
19,COc1ccc2oc(C(C)NC(=O)NCc3noc(C)n3)c(C)c2c1 (stereo unspecified),5.08%
20,Cc1nnc(NC(=O)CN2CCc3c(nc(C(C)C)n3C)C2)s1,-1.94%
21,C1CCC(NC2CCCN(Cc3noc(C4CC4)n3)C2)C1 (stereo unspecified),-5.05%
22,COc1ccc(C)cc1-n1ccc(C(=O)NCC2CCCOC2)n1 (stereo unspecified),-2.51%
23,Cn1nnnc1SCC1Cc2ccccc2O1 (stereo unspecified),14.9%

row,Compound,cytotoxicity at 10 µM
1,CCCc1ncc(CN(C)C2CCCN(CCc3ccccc3)C2)cn1 (stereo unspecified),0.301%
2,Cc1nc(CN2CCN(c3cc(CCN)ncn3)CC2)cs1,-145%
3,CSCCCNC(=O)C(c1cccc(F)c1)N(C)C (stereo unspecified),0.28%
4,O=C(CN1CC(c2ccccc2)CC1=O)NCc1cc2n(n1)CCNC2 (stereo unspecified),1.05%
5,CN1CCC(N(Cc2ccncc2)C(=O)COCC2CCCCO2)CC1 (stereo unspecified),-150%
6,CN(C)C(=O)N1CCn2nc(CNC(=O)CCC(F)(F)F)cc2C1,5.6%
7,Cc1csc(N2CCN(C(=O)C(C(C)C)n3cncn3)CC2)n1 (stereo unspecified),-13.1%
8,Cc1cc(C(=O)NCc2ccnc(N3CCN(C)CC3)c2)no1,-6.63%
9,Cc1nc2ccccc2c(=O)n1CCC(=O)N1CCCC1,-10%
10,COc1ccc(NC(=O)N(C)Cc2ccsc2)cn1,-2.36%
11,CCNc1cc2c(nn1)CCN(C(=O)CC1CCCC1)C2,-3.87%
12,CCNc1cc2c(nn1)CCN(C(=O)c1cc3ccccc3o1)C2,3.88%
13,Cn1ccc(C(=O)NCc2ccc(N3CCCCCC3)nc2)cc1=O,-3.18%
14,COCCc1noc(CN2CCCC2c2c(C)nn(C)c2OC)n1 (stereo unspecified),-2.36%
15,CCn1cnnc1CNC(=O)N1CCC(O)CC1,-4.86%
16,O=C(NCCc1ccc(Cl)s1)N1CCS(=O)(=O)CC1,1.92%
17,Cc1nc(C)n(C2CCCN(C(=O)c3cccnc3NC(C)C)C2)n1 (stereo unspecified),-2.28%
18,Cc1nc(CN(C)C2CCN(CC(=O)N3CCOCC3)C2)no1 (stereo unspecified),-4.91%
19,O=C([C@H]1CCCO1)N1CCC2(CC1)CNCc1ccccc12,-2.57%
20,O=S(=O)(C1CC1)N1CC[C@]2(C[C@@H](Oc3ccccn3)CO2)C1,-10.4%
21,c1cnc2c(c1)cc([C@H]1CCCO1)n2CCN1CCCC1,0.975%
22,CCCC12CN3CC(CCC)(CN(C1)C3c1[nH]c(=O)[nH]c(=O)c1C)C2=O (stereo unspecified),4.17%
23,O=C(c1c[nH]c(=O)cn1)N1C[C@H]2CC[C@@H](C1)N(Cc1ccccc1)C2,-126%
